The values below come from ChEMBL document CHEMBL2146434, “Synthesis and biological evaluation of new amino acid and dipeptide derivatives of neocryptolepine as anticancer agents” (J Med Chem, 2012).

Series [1] is described as follows: Octanol-water partition coefficient, log P of the compound at pH 5. It is filed as physicochemical.
A further series has as its system LoVo. Description: Cytotoxicity against human LoVo cells after 72 hrs by SRB assay. It counts as functional, cell-based. The gist of the method:
(§1)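 IC50 is the compound concentration giving 50% inhibition of cell proliferation. It was determined on normal mouse BALB/3T3 fibroblasts and on human A549, MCF-7 and LoVo cancer lines, with doxorubicin hydrochloride and DiMIQ as reference compounds.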
On the technique in general: Sulforhodamine B stains cellular protein and so reports cell mass.

The nature of series [2]: Octanol-water partition coefficient, log P of the compound at pH 2.2. It counts as physicochemical.
Series [3] deals with Lewis lung carcinoma cell line. Description: Antineoplastic activity against mouse LLC cells xenografted in C57BL/6 mouse assessed as tumor growth inhibition at 50 mg/kg/day, ip administered on day 10 to day 14 of tumor implantation measured on day 24. It counts as functional. The note with it: route intraperitoneal, read-out: TGI. The procedure, abridged:
(§2)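 Mice bore Lewis lung carcinoma (LLC) inoculated subcutaneously and received test agents intraperitoneally at 15–50 mg kg⁻¹ day⁻¹ from day 9 or day 10. A single 100 mg/kg cyclophosphamide dose was the cytostatic control. Tumor growth was followed as the group median, and TGI% was calculated from medians versus untreated controls. Significance was tested by nonparametric Kruskal–Wallis multiple comparison, p < 0.05.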

A short description of series [4]: Solubility of the compound in water. The note with it: buffer. It counts as physicochemical.
The nature of series [5]: Dissociation constant, pKa of the compound in PBS buffer at 5 uM at pH 2 to 10 by UV-spectrophotometric analysis. It is filed as physicochemical. The procedure, abridged:
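UV spectrophotometric titration at a final compound concentration of 5 μM. At this concentration the absorbance–concentration relationship stayed linear. pKa was read from spectral changes across pH.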

Series [6] has as its system Mus musculus. Briefly: Toxicity in C57BL/6 mouse xenografted with mouse LLC cells assessed as body weight loss at 15 mg/kg/day, sc administered on day 9 to day 13 of tumor implantation. It counts as organism-based. More on the design: route subcutaneous. The note with it: in vivo. The procedure, abridged:
(§3)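 Body weight was tracked in C57BL/6 mice bearing subcutaneously inoculated LLC during therapy given daily from day 9 to day 13. A single 100 mg/kg dose of cyclophosphamide served as the cytostatic control group.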

The test system of series [7] is Lewis lung carcinoma cell line. Description: Antineoplastic activity against mouse LLC cells xenografted in C57BL/6 mouse assessed as tumor growth inhibition at 50 mg/kg/day, ip administered on day 10 to day 14 of tumor implantation measured on day 19. The note with it: route intraperitoneal, read-out: TGI. It counts as functional. The procedure, abridged: as §2

Series [8] is described as follows: Octanol-water partition coefficient, log P of the compound in citric buffer at pH 2.5 by spectrophotometric analysis. It is filed as physicochemical. The gist of the method: (§4)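 Octanol–water partitioning, with log P defined as log(C_octanol/C_water). Compound in the aqueous phase was measured spectrophotometrically, and octanol content was obtained by subtracting the supernatant concentration from the total. Values are the mean of two independent experiments, each run in triplicate.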

The subject of series [9] is Mus musculus. Description: Toxicity in C57BL/6 mouse xenografted with mouse LLC cells at 25 to 50 mg/kg/day, ip administered on day 9 to day 13 of tumor implantation. It counts as organism-based. More on the design: route intraperitoneal. The note with it: in vivo. The procedure, abridged:
(§5)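 Mouse Lewis lung carcinoma (LLC) cells inoculated sc into mice. Daily dosing from day 9: 15 mg kg⁻¹ day⁻¹ through day 13 or 30 mg kg⁻¹ day⁻¹ through day 12; 25 or 50 mg kg⁻¹ day⁻¹ through day 13. Route is given as ip in tables and text but sc in figure legends. Body weight monitored for loss alongside tumor growth. Single 100 mg/kg cyclophosphamide dose as cytostatic control.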

For the next series, the system named is MCF7. Briefly: Cytotoxicity against human MCF7 cells after 72 hrs by SRB assay. It is filed as functional, cell-based. The note with it: MCF7, 72 h. The gist of the method:
as §1

In series [10] the test system is Lewis lung carcinoma cell line. Briefly: Antineoplastic activity against mouse LLC cells xenografted in C57BL/6 mouse assessed as tumor growth inhibition at 25 mg/kg/day, ip administered on day 10 to day 14 of tumor implantation measured on day 17. The note with it: route intraperitoneal, read-out: TGI. It counts as functional. The procedure, abridged: as §2
Series [11] relates to Lewis lung carcinoma cell line. Briefly: Antineoplastic activity against mouse LLC cells xenografted in C57BL/6 mouse assessed as tumor growth inhibition at 25 mg/kg/day, ip administered on day 10 to day 14 of tumor implantation measured on day 12. It counts as functional. The note with it: route intraperitoneal, read-out: TGI. The gist of the method: as §2
Series [12] has as its system Lewis lung carcinoma cell line. Description: Antineoplastic activity against mouse LLC cells xenografted in C57BL/6 mouse assessed as tumor growth inhibition at 50 mg/kg/day, ip administered on day 10 to day 14 of tumor implantation measured on day 17. It is filed as functional. The note with it: route intraperitoneal, read-out: TGI. The procedure, abridged:
as §2

In series [13] the test system is Lewis lung carcinoma cell line. Description: Antineoplastic activity against mouse LLC cells xenografted in C57BL/6 mouse assessed as tumor growth inhibition at 25 mg/kg/day, ip administered on day 10 to day 14 of tumor implantation measured on day 24. It is filed as functional. The note with it: route intraperitoneal, read-out: TGI. The procedure, abridged: as §2

A short description of series [14]: Toxicity in human erythrocytes assessed as hemolysis at 0.3 mM after 30 mins by spectrophotometric analysis. It counts as cell-based, Erythrocyte. The note with it: read-out: Activity. The procedure, abridged: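 Human erythrocyte suspension under isotonic conditions (pH 7.4, hematocrit 50%). Compound added across a concentration series and incubated 30 min at 37 °C before hemolysis was scored. Mean ± SD of three individual determinations. Statistics by Mann–Whitney U test, p < 0.05.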

The test system of series [15] is Lewis lung carcinoma cell line. Briefly: Antineoplastic activity against mouse LLC cells xenografted in C57BL/6 mouse assessed as tumor growth inhibition at 25 mg/kg/day, ip administered on day 10 to day 14 of tumor implantation measured on day 19. It is filed as functional. The note with it: route intraperitoneal, read-out: TGI. The procedure, abridged:
as §2

Series [16] relates to Lewis lung carcinoma cell line. Briefly: Antineoplastic activity against mouse LLC cells xenografted in C57BL/6 mouse assessed as tumor growth inhibition at 50 mg/kg/day, ip administered on day 10 to day 14 of tumor implantation measured on day 21. It counts as functional. The note with it: route intraperitoneal, read-out: TGI. The gist of the method:
as §2

Series [17] is described as follows: Octanol-water partition coefficient, log P of the compound in PBS buffer at pH 7.4 by spectrophotometric analysis. It is filed as physicochemical. The gist of the method:
as §4

The subject of series [18] is Mus musculus. Briefly: Toxicity in C57BL/6 mouse xenografted with mouse LLC cells assessed as body weight loss at 30 mg/kg/day, ip administered on day 9 to day 12 of tumor implantation. It is filed as organism-based. On the set-up: route intraperitoneal. The note with it: in vivo. The gist of the method:
as §5

Series [19] concerns Mus musculus. Briefly: Toxicity in C57BL/6 mouse xenografted with mouse LLC cells assessed as body weight loss at 50 mg/kg/day, sc administered on day 9 to day 13 of tumor implantation. It is filed as organism-based. On the set-up: route subcutaneous. The note with it: in vivo. The procedure, abridged:
as §5

Series [20] has as its system Mus musculus. Description: Toxicity in C57BL/6 mouse xenografted with mouse LLC cells assessed as body weight loss at 30 mg/kg/day, sc administered on day 9 to day 12 of tumor implantation. More on the design: route subcutaneous. It is filed as organism-based. The note with it: in vivo. The procedure, abridged:
as §5

Series [21] concerns Lewis lung carcinoma cell line. Briefly: Antineoplastic activity against mouse LLC cells xenografted in C57BL/6 mouse assessed as tumor growth inhibition at 25 mg/kg/day, ip administered on day 10 to day 14 of tumor implantation measured on day 14. The note with it: route intraperitoneal, read-out: TGI. It counts as functional. The procedure, abridged:
as §2

In series [22] the test system is Lewis lung carcinoma cell line. Briefly: Antineoplastic activity against mouse LLC cells xenografted in C57BL/6 mouse assessed as tumor growth inhibition at 50 mg/kg/day, ip administered on day 10 to day 14 of tumor implantation measured on day 14. It counts as functional. The note with it: route intraperitoneal, read-out: TGI. The gist of the method: as §2
Series [23] concerns Lewis lung carcinoma cell line. Description: Antineoplastic activity against mouse LLC cells xenografted in C57BL/6 mouse assessed as tumor growth inhibition at 50 mg/kg/day, ip administered on day 10 to day 14 of tumor implantation measured on day 12. The note with it: route intraperitoneal, read-out: TGI. It counts as functional. The procedure, abridged:
as §2

Another series deals with KB. Description: Cytotoxicity against human KB cells after 72 hrs by SRB assay. It is filed as functional, cell-based.
Series [24] relates to Mus musculus. Briefly: Toxicity in C57BL/6 mouse xenografted with mouse LLC cells assessed as body weight loss at 25 mg/kg/day, sc administered on day 9 to day 13 of tumor implantation. It counts as organism-based. On the set-up: route subcutaneous. The note with it: in vivo. The procedure, abridged: as §3
For another series, the system named is A549. Description: Cytotoxicity against human A549 cells after 72 hrs by SRB assay. It is filed as functional, cell-based. The note with it: A549, 72 h. The gist of the method:
as §1

Series [25] relates to Mus musculus. Briefly: Toxicity in C57BL/6 mouse xenografted with mouse LLC cells assessed as body weight loss at 15 mg/kg/day, ip administered on day 9 to day 13 of tumor implantation. It counts as organism-based. More on the design: route intraperitoneal. The note with it: in vivo. The gist of the method:
as §3

In series [26] the test system is Lewis lung carcinoma cell line. Description: Antineoplastic activity against mouse LLC cells xenografted in C57BL/6 mouse assessed as tumor growth inhibition at 25 mg/kg/day, ip administered on day 10 to day 14 of tumor implantation measured on day 21. It is filed as functional. The note with it: route intraperitoneal, read-out: TGI. The gist of the method:
as §2

As a reminder, the logP is the decadic logarithm of the partition coefficient of the neutral form, usually between octanol and water. High values mean a more lipophilic compound, low ones a more hydrophilic compound. By IC50 is commonly meant the concentration at which inhibition is half-maximal. On to `Cc1c2c3ccccc3nc-2n(C)c2ccccc12`, for which the lipophilicity (logP) is 2 in [1] and -1 in series [2]. In the series on LoVo, this compound showed an IC50 of 200 nM.
As a reminder, the pKa is the pH at which an ionisable group is half protonated. The low end stands for a group that gives up its proton readily, the high end for a group that holds its proton tightly. Broadly, the logD is lipophilicity at a set pH, counting ionised and neutral species. A low value points to a more hydrophilic compound. With `Cc1c2c3cc(NC(=O)CNC(=O)[C@@H]4CCCN4)ccc3nc-2n(C)c2ccccc12.Cl.Cl`, the inhibition in vivo at 50 mg/kg/day in series [3] was 8.19%; in series [7], 33.1%; in series [12], 18.5%; in [16] it was 32.5%; in series [22] it was 36.5%; in [23], 16.3%. Besides, in series [4], the solubility result is “soluble”. In series [5], this compound returned a pKa at 5 µM of 7.3. The Activity result in the series with Mus musculus [6] is recorded as “<= 15%”; in the series on Mus musculus [9], “Non-toxic”; in the series with Mus musculus [18], “<= 15%”; in the series with Mus musculus [19], “<= 15%”; in the series with Mus musculus [20] it was “<= 15%”; with Mus musculus [24], “<= 15%”. Moreover, the Activity result in the series on Mus musculus [25] was “<= 15%”. For the same compound, the log partition coefficient (logP) in series [8] is -1.9. Moreover, the 50% inhibitory concentration (IC50) in the series on MCF7 worked out at 1430 nM; in the series with LoVo it was 980 nM; in the series with KB it was 3730 nM; in the series with A549, 1150 nM. The inhibition in vivo at 25 mg/kg/day was 0% in series [10]; 12.9% in series [11]; 0% in series [13]; 3.1% in series [15]; 11.6% in series [21]; 0% in series [26]. For the same compound, the hemolysis at 0.5 h, 300 µM in series [14] stood at 9.97%. The same compound yielded a pH-dependent lipophilicity (logD) in [17] of -0.1.
